# Results from ChEMBL document CHEMBL1138784, “Rational design, synthesis, and biological evaluation of bis(pyrimido[5,6,1-de]acridines) and bis(pyrazolo[3,4,5-kl]acridine-5-carboxamides) as new anticancer agents” (J Med Chem, 2004).
# pIC50: −log10 of the molar value.
# What was measured:
# HT-29 = assay: Cytotoxicity is determined as the concentration required to inhibit the growth of human colon adenocarcinoma (HT-29) cell line; format: functional, cell-based
# Nucleic Acid [1] = assay: Binding site preference is determined as the ratio of Poly (dA-dT)2 to Poly (dG-dC)2; format: nucleic-acid assay
# How it was run: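 Ethidium displacement fluorometry at pH 7.0 (10 mM Na2HPO4, 10 mM NaH2PO4, 1 mM EDTA) with 1.26 μM ethidium bromide and 1 μM [poly(dA-dT)]2 or [poly(dG-dC)]2, 20 °C. Ex 546 nm, em 595 nm, drug added serially from a DMSO stock. Preference taken from the [AT]/[GC] ratio of C50 values, counted significant only below 0.7 or above 1.3.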
# Nucleic Acid [2] = assay: Binding site preference is determined as the ratio of AT to GC
# [3] = Cytotoxicity against human H460M cancer cell line was determined after 1 hr; format: cell-based; conditions: Cancer cell lines
# How it was run: (§1)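 MTT colorimetric assay. Cells seeded by growth characteristics and preincubated 24 h, then exposed to drug for 1 h or 144 h at 37 °C, 5% CO2. H460M, MKN45 and PC-3 were grown in RPMI 1640 with 10% FCS. HCT116 was grown in D-MEM with 10% FBS and 2 mM glutamine.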
# MKN-45 = assay: Cytotoxicity against human MKN45 cancer cell line was determined after 144 hr; format: functional, cell-based; conditions: MKN-45, 144 h; how it was run: as §1
# [4] = Cytotoxicity against human PC3 cancer cell line was determined after 1 hr; format: cell-based; conditions: Cancer cell lines; how it was run: as §1
# LoVo = assay: Cytotoxicity against human LoVo cancer cell line was determined after 144 hr; format: functional, cell-based
# How it was run: (§2)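 MTT assay on doxorubicin-sensitive LoVo and resistant LoVo/Dx cells, 24 h preincubation, then 1 h or 144 h drug exposure at 37 °C, 5% CO2. IC50 in nM. Resistance index is IC50 on LoVo/Dx divided by IC50 on LoVo.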
# HCT-116 = assay: Cytotoxicity against human HCT116 cancer cell line was determined after 144 hr; format: functional, cell-based; conditions: HCT-116, 144 h; how it was run: as §1
# [5] = Cytotoxicity against human MKN45 cancer cell line was determined after 1 hr; format: cell-based; conditions: Cancer cell lines; how it was run: as §1
# [6] = Cytotoxicity against human H460M cancer cell line was determined after 144 hr; format: functional, cell-based; conditions: Cancer cell lines; how it was run: as §1
# [7] = Cytotoxicity against human LoVo cancer cell line was determined after 1 hr; format: cell-based; how it was run: as §2
# [8] = Cytotoxicity against human HCT116 cancer cell line was determined after 1 hr; format: cell-based; conditions: HCT-116, 1 h; how it was run: as §1
# PC-3 = assay: Cytotoxicity against human PC3 cancer cell line was determined after 144 hr; format: functional, cell-based; conditions: PC-3, 144 h; how it was run: as §1
Binding site preference (Nucleic Acid [1]),SMILES,pIC50 (HT-29),also measured
8.9,CN(C)CCn1c(=O)c2ccc(NCCCNc3ccc4c(=O)n(CCN(C)C)c(=O)n5c6ccccc6c(=O)c3c45)c3c(=O)c4ccccc4n(c1=O)c23,6.41,
2.8,CN(C)CCN1Nc2c3cc(O)ccc3nc3c(C(=O)NCCN(C)CCNC(=O)c4ccc5c6c(c7cc(O)ccc7nc46)NN5CCN(C)C)ccc1c23,< 5.00,
,COc1cc2c(=O)c3c(NCCN(C)C)ccc4c(=O)n(CCN(C)C)c(=O)n(c2cc1OC)c43,,Binding site preference (Nucleic Acid [2]): 0.12
1.8,CN(C)CCNC(=O)c1ccc(NCCCN(C)CCCNc2ccc(C(=O)NCCN(C)C)c3nc4ccc(O)cc4c(O)c23)c2c(O)c3cc(O)ccc3nc12,5.16,
41,CN(C)CCn1c(=O)c2ccc(NCCCCCCCCNc3ccc4c(=O)n(CCN(C)C)c(=O)n5c6ccccc6c(=O)c3c45)c3c(=O)c4ccccc4n(c1=O)c23,6.44,
3.4,CN(C)CCNC(=O)c1ccc2c3c(c4ccccc4nc13)NN2CCN(C)C,,
9.1,CN(C)CCn1c(=O)c2ccc(NCCN(C)CCNc3ccc4c(=O)n(CCN(C)C)c(=O)n5c6ccc(O)cc6c(=O)c3c45)c3c(=O)c4cc(O)ccc4n(c1=O)c23,6.41,
1.3,CN(C)CCN1Nc2c3cc(O)ccc3nc3c(C(=O)NCCCN(C)CCCNC(=O)c4ccc5c6c(c7cc(O)ccc7nc46)NN5CCN(C)C)ccc1c23,6.11,
2.5,COc1ccc2nc3c(C(=O)NCCCN(C)CCCNC(=O)c4ccc(NCCN(C)C)c5c(O)c6cc(OC)ccc6nc45)ccc(NCCN(C)C)c3c(O)c2c1,8.70,
4.6,COc1cc2c(=O)c3c(NCCCN(C)CCCNc4ccc5c(=O)n(CCN(C)C)c(=O)n6c7cc(OC)c(OC)cc7c(=O)c4c56)ccc4c(=O)n(CCN(C)C)c(=O)n(c2cc1OC)c43,6.60,
2.8,COc1ccc2c(c1)-c1nn(CCN(C)C)c3ccc(C(=O)NCCN(C)CCNC(=O)c4ccc5c6c(c7cc(OC)ccc7nc46)NN5CCN(C)C)c(c13)N2,6.82,
4.3,CN(C)CCn1c(=O)c2ccc(NCCN(C)CCNc3ccc4c(=O)n(CCN(C)C)c(=O)n5c6ccccc6c(=O)c3c45)c3c(=O)c4ccccc4n(c1=O)c23,6.96,
,CN(C)CCNc1ccc2c(=O)n(CCN(C)C)c(=O)n3c4ccccc4c(=O)c1c23,,Binding site preference (Nucleic Acid [2]): 0.57
1.9,COc1ccc2nc3c(C(=O)NCCN(C)C)ccc(NCCCN(C)CCCNc4ccc(C(=O)NCCN(C)C)c5nc6ccc(OC)cc6c(O)c45)c3c(O)c2c1,7.41,
,COc1ccc2c(c1)c(=O)c1c(NCCN(C)C)ccc3c(=O)n(CCN(C)C)c(=O)n2c31,,Binding site preference (Nucleic Acid [2]): 0.22
4.3,CN(C)CCN1Nc2c3ccccc3nc3c(C(=O)NCCN(C)CCNC(=O)c4ccc5c6c(c7ccccc7nc46)NN5CCN(C)C)ccc1c23,6.44,
10,CN(C)CCNc1ccc(C(=O)NCCCN(C)CCCNC(=O)c2ccc(NCCN(C)C)c3c(=O)c4ccccc4[nH]c23)c2[nH]c3ccccc3c(=O)c12,7.24,
,COc1ccc2c(c1)c(=O)c1c(NCCN(C)CCNc3ccc4c(=O)n(CCN(C)C)c(=O)n5c6ccc(OC)cc6c(=O)c3c45)ccc3c(=O)n(CCN(C)C)c(=O)n2c31,6.14,
1.6,CN(C)CCNc1ccc(C(=O)NCCCN(C)CCCNC(=O)c2ccc(NCCN(C)C)c3c(O)c4cc(O)ccc4nc23)c2nc3ccc(O)cc3c(O)c12,6.10,
1.6,COc1ccc2c(c1)-c1nn(CCN(C)C)c3ccc(C(=O)NCCN(C)C)c(c13)N2,,
,CN(C)CCNc1ccc2c(=O)n(CCN(C)C)c(=O)n3c4ccc([N+](=O)[O-])cc4c(=O)c1c23,,Binding site preference (Nucleic Acid [2]): 0.12
,CN(C)CCNC(=O)c1ccc(NCCCN(C)CCCNc2ccc(C(=O)NCCN(C)C)c3nc4ccc([N+](=O)[O-])cc4c(O)c23)c2c(O)c3cc([N+](=O)[O-])ccc3nc12,> 10.00,
30,CN(C)CCn1c(=O)c2ccc(NCCCCCCNc3ccc4c(=O)n(CCN(C)C)c(=O)n5c6ccccc6c(=O)c3c45)c3c(=O)c4ccccc4n(c1=O)c23,7.37,
,O=C1c2c(O)ccc(O)c2C(=O)c2c(NCCNCCO)ccc(NCCNCCO)c21 [MITOXANTRONE],,pIC50 [3]: 9.07; pIC50 (MKN-45): 7.92; pIC50 [4]: 7.12; pIC50 (LoVo): 8.48; pIC50 (HCT-116): 8.24; pIC50 [5]: 8.17; pIC50 [6]: 9.12; pIC50 [7]: 7.92; pIC50 [8]: 6.96; pIC50 (PC-3): 8.15
,CN(C)CCNc1ccc2c(=O)n(CCN(C)C)c(=O)n3c4ccc(O)cc4c(=O)c1c23,,Binding site preference (Nucleic Acid [2]): 0.25
,CN(C)CCNC(=O)c1ccc(NCCCN(C)CCCNc2ccc(C(=O)NCCN(C)C)c3nc4ccccc4c(O)c23)c2c(O)c3ccccc3nc12,9.37,
84,CN(C)CCn1c(=O)c2ccc(NCCN(C)CCN(C)CCNc3ccc4c(=O)n(CCN(C)C)c(=O)n5c6ccccc6c(=O)c3c45)c3c(=O)c4ccccc4n(c1=O)c23,6.41,
12,CN(C)CCn1c(=O)c2ccc(NCCCCCCCCCCCCNc3ccc4c(=O)n(CCN(C)C)c(=O)n5c6ccccc6c(=O)c3c45)c3c(=O)c4ccccc4n(c1=O)c23,5.46,
5.1,CN(C)CCNC(=O)c1ccc2c3c(c4cc(O)ccc4nc13)NN2CCN(C)C,,
